# Measurements published in ChEMBL document CHEMBL4002610, “Design, synthesis and biological activity evaluation of novel 2,6-difluorobenzamide derivatives through FtsZ inhibition” (2017).
# Activity calls are given as the source filed them. The rule behind the calls is not given here.
# Columns and labels:
# [1] = molecular target: T1, Cell division protein FtsZ (Staphylococcus aureus) (UniProt P0A031); experiment: Inhibition of FtsZ in Staphylococcus aureus ATCC 25923 assessed as decrease in cell division by measuring cell morphology at 2048 to 4096 ug/ml after 5 hrs by phase-contrast light microscopy
# T1 sequence (whole entry): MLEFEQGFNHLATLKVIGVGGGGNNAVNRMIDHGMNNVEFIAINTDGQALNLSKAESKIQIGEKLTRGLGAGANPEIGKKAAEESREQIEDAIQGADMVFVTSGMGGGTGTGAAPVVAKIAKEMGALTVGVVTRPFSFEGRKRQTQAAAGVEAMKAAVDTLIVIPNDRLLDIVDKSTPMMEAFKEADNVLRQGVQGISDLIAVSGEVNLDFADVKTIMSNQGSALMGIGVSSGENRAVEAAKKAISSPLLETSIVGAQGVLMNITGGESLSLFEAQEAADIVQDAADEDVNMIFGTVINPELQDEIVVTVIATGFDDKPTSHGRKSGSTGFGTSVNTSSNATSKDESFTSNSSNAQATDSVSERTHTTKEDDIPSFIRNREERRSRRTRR
# Streptococcus pneumoniae = experiment: Antibacterial activity against Streptococcus pneumoniae ATCC 49619 after 24 hrs by broth microdilution method; format: functional; conditions: ATCC 49619, 24 h
# How it was run: (§1)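 MIC by standard broth microdilution per NCCLS guidance. Strain panel: B. subtilis ATCC9372 and S. aureus ATCC25923 as standard susceptible strains, S. aureus ATCC29213 as […], S. pyogenes PS as penicillin-susceptible, S. pneumoniae ATCC49619 as standard susceptible, alongside Gram-negative strains.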
# Bacillus subtilis [2] = experiment: Inhibition of FtsZ in Bacillus subtilis ATCC 9372 assessed as decrease in cell division by measuring cell morphology at 2048 to 4096 ug/ml after 5 hrs by phase-contrast light microscopy
# Pseudomonas aeruginosa = experiment: Antibacterial activity against Pseudomonas aeruginosa ATCC 27853 after 24 hrs by broth microdilution method; format: functional; conditions: ATCC 27853, 24 h; how it was run: as §1
# [3] = system: Escherichia coli ATCC 25922; experiment: Inhibition of FtsZ in Escherichia coli ATCC 25922 assessed as decrease in cell division by measuring lowest compound concentration at which bacterial filamentation is observed after 5 hrs by phase-contrast light microscopy
# How it was run: (§2)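 Cell division inhibition scored by cell morphology under phase-contrast light microscopy. B. subtilis ATCC9372, E. coli ATCC25922 and S. aureus ATCC25923 were exposed to compound. The lowest concentration giving filamentation (B. subtilis, E. coli) or ballooning (S. aureus) was recorded as the cell division inhibitory concentration.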
# Staphylococcus aureus [4] = experiment: Antibacterial activity against penicillin-resistant Staphylococcus aureus clinical isolate after 24 hrs by broth microdilution method; format: functional
# Bacillus subtilis [5] = experiment: Antibacterial activity against Bacillus subtilis ATCC 9372 after 24 hrs by broth microdilution method; format: functional; conditions: ATCC 9372, 24 h; how it was run: as §1
# Staphylococcus aureus [6] = experiment: Antibacterial activity against Staphylococcus aureus ATCC 29213 after 24 hrs by broth microdilution method; format: functional; conditions: ATCC 29213, 24 h; how it was run: as §1
# Streptococcus pyogenes = experiment: Antibacterial activity against penicillin-susceptible Streptococcus pyogenes after 24 hrs by broth microdilution method; format: functional; how it was run: as §1
# Escherichia coli = experiment: Antibacterial activity against Escherichia coli ATCC 25922 after 24 hrs by broth microdilution method; format: functional; conditions: ATCC 25922, 24 h; how it was run: as §1
# Staphylococcus aureus [7] = experiment: Antibacterial activity against Staphylococcus aureus ATCC 25923 after 24 hrs by broth microdilution method; format: functional; conditions: ATCC 25923, 24 h; how it was run: as §1
# Bacillus subtilis [8] = experiment: Inhibition of FtsZ in Bacillus subtilis ATCC 9372 assessed as decrease in cell division by measuring lowest compound concentration at which bacterial filamentation is observed after 5 hrs by phase-contrast light microscopy; how it was run: as §2
# [9] = molecular target: T1, Cell division protein FtsZ (Staphylococcus aureus); experiment: Inhibition of FtsZ in Staphylococcus aureus ATCC 25923 assessed as decrease in cell division by measuring lowest compound concentration at which bacterial ballooning is observed after 5 hrs by phase-contrast light microscopy; how it was run: as §2
Compound,inhibition [1],MIC (Streptococcus pneumoniae),inhibition (Bacillus subtilis [2]),MIC (Pseudomonas aeruginosa),INH [3],MIC (Staphylococcus aureus [4]),MIC (Bacillus subtilis [5]),MIC (Staphylococcus aureus [6]),MIC (Streptococcus pyogenes),MIC (Escherichia coli),MIC (Staphylococcus aureus [7]),INH (Bacillus subtilis [8]),INH [9]
NC(=O)c1c(F)ccc(OCCCCCn2cnc3ccccc32)c1F,inactive,512 µg/mL,inactive,512 µg/mL,512 µg/mL,512 µg/mL,512 µg/mL,512 µg/mL,1020 µg/mL,1020 µg/mL,512 µg/mL,,
NC(=O)c1c(F)ccc(OCCCCn2cnc3ccccc32)c1F,inactive,512 µg/mL,inactive,512 µg/mL,512 µg/mL,1020 µg/mL,512 µg/mL,512 µg/mL,1020 µg/mL,1020 µg/mL,1020 µg/mL,,
NC(=O)c1c(F)ccc(OCCn2cnc3ccccc32)c1F,inactive,512 µg/mL,inactive,1020 µg/mL,256 µg/mL,1020 µg/mL,1020 µg/mL,512 µg/mL,1020 µg/mL,512 µg/mL,1020 µg/mL,,
NC(=O)c1c(F)ccc(OCCCCCCn2cnc3cc([N+](=O)[O-])ccc32)c1F,inactive,256 µg/mL,,512 µg/mL,256 µg/mL,1020 µg/mL,1020 µg/mL,512 µg/mL,512 µg/mL,512 µg/mL,1020 µg/mL,64 µg/mL,
NC(=O)c1c(F)ccc(OCCCCn2cnc3cc([N+](=O)[O-])ccc32)c1F,inactive,128 µg/mL,inactive,512 µg/mL,256 µg/mL,512 µg/mL,64 µg/mL,256 µg/mL,256 µg/mL,512 µg/mL,1020 µg/mL,,512 µg/mL
NC(=O)c1c(F)ccc(OCCCBr)c1F,,> 128 µg/mL,,128 µg/mL,64 µg/mL,32 µg/mL,32 µg/mL,32 µg/mL,64 µg/mL,128 µg/mL,16 µg/mL,16 µg/mL,16 µg/mL
NC(=O)c1c(F)ccc(OCc2nc3ccccc3[nH]2)c1F,,256 µg/mL,inactive,256 µg/mL,128 µg/mL,1020 µg/mL,1020 µg/mL,512 µg/mL,1020 µg/mL,256 µg/mL,1020 µg/mL,,512 µg/mL
CCOC(=O)COc1ccc(F)c(C(N)=O)c1F,,128 µg/mL,,128 µg/mL,64 µg/mL,256 µg/mL,64 µg/mL,256 µg/mL,> 128 µg/mL,128 µg/mL,128 µg/mL,32 µg/mL,64 µg/mL
NC(=O)c1c(F)ccc(OCCCn2cnc3cc([N+](=O)[O-])ccc32)c1F,,512 µg/mL,,512 µg/mL,512 µg/mL,1020 µg/mL,256 µg/mL,512 µg/mL,512 µg/mL,1020 µg/mL,1020 µg/mL,128 µg/mL,1020 µg/mL
